Among the data in ChEMBL document CHEMBL4312029, “Structure-activity relationship studies and in vitro and in vivo anticancer activity of novel 3-aroyl-1,4-diarylpyrroles against solid tumors and hematological malignancies” (Eur J Med Chem, 2020) are IC50 and inhibition values, retold here.

The target of one experiment is Tubulin. The experiment is described as follows: Inhibition of tubulin polymerization (unknown origin) incubated for 15 mins followed by GTP addition and measured for 20 mins by spectrophotometry. Format: protein-complex assay, Homo sapiens. The gist of the method: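 Tubulin assembly assay with tubulin at 10 µM. IC50 for inhibition of polymerization; run in duplicate or triplicate.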

Another experiment concerns MCF7. The experiment is described as follows: Cytotoxicity against human MCF7 cells assessed as reduction in cell growth incubated for 96 hrs by MTT assay. As to conditions: MCF7, 96 h. In kind it is functional, cell-based. The gist of the method: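 Growth inhibition of human breast carcinoma cells, reported as IC50; run in duplicate or triplicate.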
A general note: Tetrazolium assays rely on reduction of a dye to a coloured formazan, in cell work by metabolically active cells.

The target of a further experiment is Tubulin (Homo sapiens) (UniProt P68371+Q9H4B7+P0DPH7+P68366+Q13509+Q71U36+P04350+Q3ZCM7+P07437+P68363+Q9BQE3+Q6PEY2+Q13885+Q9BVA1+Q9BUF5). The experiment is described as follows: Inhibition of [3H]colchicine binding to tubulin (unknown origin) at 5 uM incubated for 10 mins by DEAE-cellulose filter method relative to control. Format: protein-complex assay.

Where only a bound is given, the exact number is not on record here.

One may read the IC50 as the midpoint of a concentration-inhibition curve. As a reminder, the inhibition is the relative decrease from the control value, in per cent. A higher inhibition goes with strong suppression. As for `COc1cc(C(=O)c2cn(-c3cccc([N+](=O)[O-])c3)cc2-c2ccccc2)cc(OC)c1OC`, the concentration for half-maximal inhibition (IC50) against Tubulin was more than 20000 nM; in the experiment on MCF7, 550 nM. This compound registered an inhibition at Tubulin (Homo sapiens) of 12%.
As for `COc1cc(C(=O)c2cn(-c3ccc(F)cc3)cc2-c2ccccc2F)cc(OC)c1OC`, the half-inhibitory concentration (IC50) was found to be 660 nM on Tubulin and 39 nM in the experiment with MCF7. This compound showed an inhibition on Tubulin (Homo sapiens) of 68%.
The corresponding values for `COc1cc(C(=O)c2cn(-c3ccc(N)cc3)cc2-c2cccc(N)c2)cc(OC)c1OC` are 870 nM, 78 nM and 59%.
The corresponding values for `COc1ccc(-c2cn(-c3ccccc3)cc2C(=O)c2cc(OC)c(OC)c(OC)c2)cc1` are 480 nM, 70 nM and 42%.
The corresponding values for `COc1cc(C(=O)c2cn(-c3cccc(F)c3)cc2-c2ccccc2[N+](=O)[O-])cc(OC)c1OC` are 1100 nM, 190 nM and 41%.
With `COc1cc(C(=O)c2cn(-c3ccc(C)cc3)cc2-c2ccccc2F)cc(OC)c1OC`, the half-maximal inhibitory concentration (IC50) on Tubulin came out at 780 nM; in the experiment with MCF7, 44 nM. Besides, the inhibition at Tubulin (Homo sapiens) came to 80%.
The corresponding values for `COc1cc(C(=O)c2cn(-c3ccc(C)cc3)cc2-c2ccccc2Cl)cc(OC)c1OC` are 480 nM, 180 nM and 70%.
For `COc1cccc(-n2cc(C(=O)c3cc(OC)c(OC)c(OC)c3)c(-c3ccccc3)c2)c1`, the IC50 was 1600 nM against Tubulin and 500 nM in the experiment with MCF7. Besides, the inhibition on Tubulin (Homo sapiens) was 25%.
With `COc1cc(C(=O)c2cn(-c3ccccc3)cc2/C=C/c2ccccc2)cc(OC)c1OC`, the concentration for half-maximal inhibition (IC50) against Tubulin was more than 20000 nM; in the experiment with MCF7, 2200 nM.
On to `COc1cc(C(=O)c2cn(-c3ccc(N)cc3)cc2-c2ccccc2[N+](=O)[O-])cc(OC)c1OC`, for which the concentration for half-maximal inhibition (IC50) at Tubulin was 520 nM; in the experiment with MCF7 it was 53 nM. On Tubulin (Homo sapiens), this compound gave an inhibition of 69%.
The corresponding values for `COc1cc(C(=O)c2cn(-c3ccc(C)cc3)cc2-c2ccc(N)cc2)cc(OC)c1OC` are 360 nM, 6 nM and 95%.
Take `COc1cc(C(=O)c2cn(-c3ccccc3[N+](=O)[O-])cc2-c2ccccc2)cc(OC)c1OC`: the IC50 on Tubulin is more than 20000 nM; in the experiment on MCF7 it was 5000 nM.
On to `COc1cc(C(=O)c2cn(-c3ccc(C)cc3)cc2-c2cccc(N)c2)cc(OC)c1OC`, for which the IC50 at Tubulin amounted to 420 nM; with MCF7, 53 nM. The inhibition on Tubulin (Homo sapiens) worked out at 88%.
The corresponding values for `COc1cc(C(=O)c2cn(-c3ccccc3)cc2-c2cccc([N+](=O)[O-])c2)cc(OC)c1OC` are 940 nM, 50 nM and 12%.
The corresponding values for `COc1cc(C(=O)c2cn(-c3ccccc3)cc2-c2cccc(Cl)c2)cc(OC)c1OC` are 2300 nM, 540 nM and 7.5%.
The corresponding values for `COc1cc(C(=O)c2cn(-c3ccc(N)cc3)cc2-c2ccccc2)cc(OC)c1OC` are 1600 nM, 35 nM and 67%.
Take `COc1cc(C(=O)c2cn(-c3cccc(N)c3)cc2-c2cccc(N)c2)cc(OC)c1OC`: the IC50 at Tubulin was determined as 880 nM; in the experiment on MCF7, 60 nM. Besides, the inhibition on Tubulin (Homo sapiens) was 70%.
The corresponding values for `COc1cc(C(=O)c2cn(-c3cccc(C)c3)cc2-c2ccc(N)cc2)cc(OC)c1OC` are 330 nM, 18 nM and 88%.
With `COc1cc(C(=O)c2cn(-c3ccc(N)cc3)cc2-c2cccc([N+](=O)[O-])c2)cc(OC)c1OC`, the IC50 on Tubulin came out at 3800 nM; in the experiment with MCF7, 260 nM. This compound also showed an inhibition at Tubulin (Homo sapiens) of 18%.
The corresponding values for `COc1cc(C(=O)c2cn(-c3ccc(N)cc3)cc2-c2ccccc2Cl)cc(OC)c1OC` are 710 nM, 83 nM and 65%.
Turning to `COc1cc(C(=O)c2cn(-c3ccccc3Cl)cc2-c2ccccc2)cc(OC)c1OC`, the IC50 against Tubulin is more than 20000 nM; in the experiment with MCF7, 1800 nM.
The corresponding values for `COc1ccc(Br)cc1-c1cn(-c2ccccc2)cc1C(=O)c1cc(OC)c(OC)c(OC)c1` are more than 20000 nM and 2200 nM.
`COc1cc(C(=O)c2cn(-c3cccc(C)c3)cc2-c2ccccc2Cl)cc(OC)c1OC`: the results for the 50% inhibitory concentration (IC50) on Tubulin and with MCF7 were 710 nM and 420 nM, respectively. Moreover, the inhibition on Tubulin (Homo sapiens) came to 39%.
The corresponding values for `COc1cc(C(=O)c2cn(-c3cc(OC)c(OC)c(OC)c3)cc2-c2ccccc2)cc(OC)c1OC` are more than 20000 nM, more than 5000 nM and 6.5%.
The corresponding values for `COc1cc(C(=O)c2cn(-c3ccc(F)cc3)cc2-c2cccc([N+](=O)[O-])c2)cc(OC)c1OC` are more than 20000 nM, 440 nM and 11%.
The corresponding values for `COc1cc(C(=O)c2cn(-c3cccc(N)c3)cc2-c2cccc([N+](=O)[O-])c2)cc(OC)c1OC` are 1700 nM, 510 nM and 32%.
For the compound `COc1cc(C(=O)c2cn(-c3cccc(Cl)c3)cc2-c2ccccc2)cc(OC)c1OC`, the 50% inhibitory concentration (IC50) against Tubulin was found to be 2100 nM; with MCF7, 150 nM. The compound also returned an inhibition on Tubulin (Homo sapiens) of 37%.
The corresponding values for `COc1cc(C(=O)c2cn(-c3ccc(Br)cc3)cc2-c2ccccc2)cc(OC)c1OC` are 660 nM, 20 nM and 78%.
The corresponding values for `COc1cc(C(=O)c2cn(-c3cccc(C)c3)cc2-c2cccc(N)c2)cc(OC)c1OC` are 910 nM, 130 nM and 64%.
`COc1cc(C(=O)c2cn(-c3ccccc3)cc2-c2ccccc2C)cc(OC)c1OC`: the IC50 against Tubulin amounted to 790 nM; in the experiment with MCF7, 190 nM. For the same compound, the inhibition at Tubulin (Homo sapiens) was determined as 18%.
Turning to `COc1cc(C(=O)c2cn(-c3ccc(F)cc3)cc2-c2ccccc2[N+](=O)[O-])cc(OC)c1OC`, the half-inhibitory concentration (IC50) at Tubulin amounted to 680 nM; with MCF7, 38 nM. Besides, the inhibition on Tubulin (Homo sapiens) amounted to 46%.
The corresponding values for `COc1cc(C(=O)c2cn(-c3ccc(F)cc3)cc2-c2cccc(N)c2)cc(OC)c1OC` are 410 nM, 53 nM and 68%.
Turning to `COc1cc(C(=O)c2cn(-c3ccccc3N)cc2-c2ccccc2)cc(OC)c1OC`, the values for the 50% inhibitory concentration (IC50) at Tubulin and in the experiment with MCF7 were more than 20000 nM and 3800 nM, respectively.
Consider `COc1cc(C(=O)c2cn(-c3ccc(C)cc3)cc2-c2ccccc2[N+](=O)[O-])cc(OC)c1OC`, for which the IC50 came out at 610 nM at Tubulin and 65 nM in the experiment on MCF7. The inhibition on Tubulin (Homo sapiens) came out at 71%.
The corresponding values for `COc1cc(C(=O)c2cn(-c3cccc(Br)c3)cc2-c2ccccc2)cc(OC)c1OC` are 1900 nM, 78 nM and 23%.
The corresponding values for `COc1cc(C(=O)c2cn(-c3ccc(F)cc3)cc2-c2ccccc2Cl)cc(OC)c1OC` are 510 nM, 83 nM and 65%.
The corresponding values for `COc1cc(C(=O)c2cn(-c3ccccc3)cc2-c2ccc(Cl)cc2)cc(OC)c1OC` are 1200 nM, 290 nM and 23%.
Regarding `COc1cc(C(=O)c2cn(-c3ccccc3)cc2-c2ccc(Br)cc2)cc(OC)c1OC`, the results for the IC50 against Tubulin and in the experiment on MCF7 were 770 nM and 340 nM, respectively. The compound also showed an inhibition at Tubulin (Homo sapiens) of 14%.
With `COc1cc(C(=O)c2cn(-c3ccccc3)cc2-c2ccccc2Br)cc(OC)c1OC`, the values for the half-inhibitory concentration (IC50) on Tubulin and with MCF7 were 670 nM and 190 nM, respectively. The inhibition on Tubulin (Homo sapiens) is 39%.
Take `COc1cc(C(=O)c2cn(-c3ccccc3)cc2-c2ccccc2[N+](=O)[O-])cc(OC)c1OC`: the concentration for half-maximal inhibition (IC50) is 730 nM at Tubulin and 49 nM in the experiment on MCF7. The compound further registered an inhibition at Tubulin (Homo sapiens) of 61%.
Take `COc1cccc(-c2cn(-c3ccccc3)cc2C(=O)c2cc(OC)c(OC)c(OC)c2)c1`: the IC50 was 450 nM on Tubulin and 180 nM with MCF7. The compound also displayed an inhibition at Tubulin (Homo sapiens) of 27%.
As to `COc1cc(C(=O)c2cn(-c3cccc(C)c3)cc2-c2ccccc2F)cc(OC)c1OC`, the IC50 at Tubulin turned out to be 790 nM; in the experiment on MCF7 it was 190 nM. On Tubulin (Homo sapiens), this compound returned an inhibition of 57%.
Regarding `COc1cc(C(=O)c2cn(-c3ccc([N+](=O)[O-])cc3)cc2-c2ccccc2)cc(OC)c1OC`, the half-inhibitory concentration (IC50) was determined as 3300 nM against Tubulin and 4000 nM with MCF7. In addition, the inhibition at Tubulin (Homo sapiens) stood at 18%.
The corresponding values for `COc1ccc(-n2cc(C(=O)c3cc(OC)c(OC)c(OC)c3)c(-c3ccccc3)c2)cc1` are 960 nM, 120 nM and 27%.
The corresponding values for `COc1cc(C(=O)c2cn(-c3ccccc3)cc2-c2c(F)cc(F)cc2F)cc(OC)c1OC` are 510 nM, 180 nM and 27%.
For `COc1cc(C(=O)c2cn(-c3ccccc3C)cc2-c2ccccc2)cc(OC)c1OC`, the half-maximal inhibitory concentration (IC50) is more than 20000 nM against Tubulin and 2200 nM in the experiment on MCF7.
For the compound `COc1ccccc1-c1cn(-c2ccccc2)cc1C(=O)c1cc(OC)c(OC)c(OC)c1`, the IC50 on Tubulin is 550 nM; in the experiment with MCF7 it was 190 nM. For the same compound, the inhibition at Tubulin (Homo sapiens) amounted to 31%.
As for `COc1cc(C(=O)c2cn(-c3ccccc3)cc2-c2ccc([N+](=O)[O-])cc2)cc(OC)c1OC`, the IC50 on Tubulin is more than 20000 nM; with MCF7, 590 nM.
The corresponding values for `COc1cc(C(=O)c2cn(-c3ccccc3)cc2-c2ccc(N)cc2)cc(OC)c1OC` are 1200 nM and 9 nM.
The corresponding values for `COc1cc(C(=O)c2cn(-c3ccccc3)cc2-c2cccc(Br)c2)cc(OC)c1OC` are more than 20000 nM and 950 nM.
